Values after ≈ are worked out from the molar mass of the structure shown.
Key:
Assay type in all cases: functional
Klebsiella pneumoniae [1] = experiment: Minimum inhibitory concentration (MIC) against Klebsiella pneumoniae ATCC 13882; Inactive
In short: (§1)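 Broth microdilution in Mueller–Hinton broth supplemented with 50% human serum; inoculum 5 × 10⁵ cfu/mL.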

Pseudomonas aeruginosa [2] = experiment: Minimum inhibitory concentration (MIC) against Pseudomonas aeruginosa PA01; Inactive; in short: as §1
Staphylococcus aureus [3] = experiment: Minimum inhibitory concentration (MIC) against Staphylococcus aureus […]; Inactive; in short: as §1
Enterobacter cloacae [4] = experiment: Minimum inhibitory concentration (MIC) against Enterobacter cloacae ATCC 35030; Inactive; in short: as §1
Escherichia coli [5] = experiment: Minimum inhibitory concentration (MIC) against Escherichia coli ATCC 25922; Inactive; in short: as §1
Escherichia coli [6] = experiment: Minimum inhibitory concentration (MIC) against Escherichia coli MG1655; Inactive; in short: as §1
Streptococcus pneumoniae [7] = experiment: Minimum inhibitory concentration (MIC) against Streptococcus pneumoniae 1005; Inactive; in short: as §1
Escherichia coli [8] = experiment: Minimum inhibitory concentration (MIC) against Escherichia coli MG1655 tolC; Inactive; in short: as §1
Escherichia coli [9] = experiment: Minimum inhibitory concentration (MIC) against Escherichia coli MG1655; in short: as §1
Staphylococcus aureus [10] = experiment: Minimum inhibitory concentration (MIC) against Staphylococcus aureus ATCC 25293; in short: as §1
Enterobacter cloacae [11] = experiment: Minimum inhibitory concentration (MIC) against Enterobacter cloacae ATCC 35030; in short: as §1
Escherichia coli [12] = experiment: Minimum inhibitory concentration (MIC) against Escherichia coli ATCC 25922; in short: as §1
Escherichia coli [13] = experiment: Minimum inhibitory concentration (MIC) against Escherichia coli MG1655 tolC; in short: as §1
Streptococcus pneumoniae [14] = experiment: Minimum inhibitory concentration (MIC) against Streptococcus pneumoniae 1005; in short: as §1
Klebsiella pneumoniae [15] = experiment: Minimum inhibitory concentration (MIC) against Klebsiella pneumoniae ATCC 13882; in short: as §1
Pseudomonas aeruginosa [16] = experiment: Minimum inhibitory concentration (MIC) against Pseudomonas aeruginosa PA01; in short: as §1
Mus musculus = species: Mus musculus; experiment: Compound was evaluated for its efficacy in an Escherichia coli murine septicemia model
In short: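 Mice infected intraperitoneally with about 1 × 10⁵ cfu of E. coli ATCC25922; compound given intravenously at 1 and 5 h post-infection.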

[17] = Escherichia coli, read-out: MIC
[18] = Staphylococcus aureus, ATCC 25293, read-out: MIC
[19] = Enterobacter cloacae, ATCC 35030, read-out: MIC
[20] = Escherichia coli, ATCC 25922, read-out: MIC
[21] = Escherichia coli, MG1655, read-out: MIC
[22] = Klebsiella pneumoniae, ATCC 13882, read-out: MIC
[23] = Pseudomonas aeruginosa, read-out: MIC

Structure (SMILES) | MIC (Klebsiella pneumoniae [1]) [µg/mL] | MIC (Pseudomonas aeruginosa [2]) [µg/mL] | MIC (Staphylococcus aureus [3]) [µg/mL] | MIC (Enterobacter cloacae [4]) [µg/mL] | MIC (Escherichia coli [5]) [µg/mL] | MIC (Escherichia coli [6]) [µg/mL] | MIC (Streptococcus pneumoniae [7]) [µg/mL] | MIC (Escherichia coli [8]) [µg/mL] | MIC (Escherichia coli [9]; [17]) [µg/mL] | MIC (Staphylococcus aureus [10]; [18]) [µg/mL] | MIC (Enterobacter cloacae [11]; [19]) [µg/mL] | MIC (Escherichia coli [12]; [20]) [µg/mL] | MIC (Escherichia coli [13]; [21]) [µg/mL] | MIC (Streptococcus pneumoniae [14]) [µg/mL] | MIC (Klebsiella pneumoniae [15]; [22]) [µg/mL] | MIC (Pseudomonas aeruginosa [16]; [23]) [µg/mL] | other results
CN(CC(=O)O)NC(=O)C[C@H](N)C1CCCNC1 (stereo partly specified) | – | – | – | – | – | – | – | – | > 128 | > 128 | > 128 | > 128 | > 128 | > 128 | > 128 | > 128 | –
CN(CC(=O)O)NC(=O)C[C@H](N)/C=C(/F)CN | – | – | – | – | – | – | – | – | > 256 | > 256 | > 256 | > 256 | > 256 | 256 (≈ 1030 µM) | > 256 | > 256 | –
CN(CC(=O)O)NC(=O)CC(N)C1CCC(N)CC1 (stereo unspecified) | – | – | – | – | – | – | – | – | 64 (≈ 235 µM) | 128 (≈ 470 µM) | 128 (≈ 470 µM) | 128 (≈ 470 µM) | 32 (≈ 117 µM) | 128 (≈ 470 µM) | 32 (≈ 117 µM) | 256 (≈ 940 µM) | –
CN(CC(=O)O)NC(=O)CC1(N)CCC(N)CC1 (stereo unspecified) | > 256 | > 256 | > 256 | > 256 | > 256 | > 256 | > 256 | > 256 | – | – | – | – | – | – | – | – | –
CN(CC(=O)O)NC(=O)CC(N)C1CCCC(N)C1 (stereo unspecified) | – | – | – | – | – | – | – | – | 128 (≈ 470 µM) | 256 (≈ 940 µM) | 256 (≈ 940 µM) | 256 (≈ 940 µM) | 64 (≈ 235 µM) | 128 (≈ 470 µM) | 64 (≈ 235 µM) | > 256 | –
CN(CC(=O)O)NC(=O)C[C@H](N)c1csc(CNC(=O)OC(C)(C)C)n1 | > 256 | > 256 | > 256 | > 256 | > 256 | > 256 | > 256 | > 256 | – | – | – | – | – | – | – | – | –
CN(CC(=O)O)NC(=O)CC(N)[C@H]1CC[C@@H](N)C1 (stereo partly specified) | – | – | – | – | – | – | – | – | 128 (≈ 496 µM) | 128 (≈ 496 µM) | 128 (≈ 496 µM) | 128 (≈ 496 µM) | 64 (≈ 248 µM) | 128 (≈ 496 µM) | 64 (≈ 248 µM) | 256 (≈ 991 µM) | –
CN(CC(=O)O)NC(=O)C[C@H](N)C1CC1CN (stereo partly specified) | – | – | – | – | – | – | – | – | > 128 | > 128 | > 128 | > 128 | > 128 | – | > 128 | > 128 | –
CN(CC(=O)O)NC(=O)C[C@H](N)c1csc(CCNC(=O)OC(C)(C)C)n1 | > 256 | > 256 | > 256 | > 256 | > 256 | > 256 | > 256 | > 256 | – | – | – | – | – | – | – | – | –
CN(CC(=O)O)NC(=O)C[C@H](N)C1CC1N (stereo in doubt; 35e1) | – | – | – | – | – | – | – | – | – | – | – | – | – | – | – | – | MIC (Escherichia coli [9]): >128 µg/mL; MIC (Staphylococcus aureus [10]): >128 µg/mL; MIC (Enterobacter cloacae [11]): >128 µg/mL; MIC (Escherichia coli [12]): >128 µg/mL; MIC (Escherichia coli [13]): >128 µg/mL; MIC (Klebsiella pneumoniae [15]): >128 µg/mL; MIC (Pseudomonas aeruginosa [16]): >128 µg/mL
CN(CC(=O)O)NC(=O)C[C@H](N)C1CC1N (stereo in doubt; 35e2) | – | – | – | – | – | – | – | – | 128 (≈ 556 µM) | 128 (≈ 556 µM) | 128 (≈ 556 µM) | 128 (≈ 556 µM) | 128 (≈ 556 µM) | – | 128 (≈ 556 µM) | 128 (≈ 556 µM) | –
CN(CC(=O)O)NC(=O)C[C@H](N)C[C@@H](O)CN [NEGAMYCIN] | – | – | – | – | – | – | – | – | – | – | – | – | – | – | – | – | ED50 (Mus musculus): 5.1 mg/kg

More lines, main results first:

MIC (Klebsiella pneumoniae [1]) [µg/mL] | MIC (Pseudomonas aeruginosa [2]) [µg/mL] | MIC (Staphylococcus aureus [3]) [µg/mL] | MIC (Enterobacter cloacae [4]) [µg/mL] | MIC (Escherichia coli [5]) [µg/mL] | MIC (Escherichia coli [6]) [µg/mL] | MIC (Streptococcus pneumoniae [7]) [µg/mL] | MIC (Escherichia coli [8]) [µg/mL] | MIC (Escherichia coli [9]; [17]) [µg/mL] | MIC (Staphylococcus aureus [10]; [18]) [µg/mL] | MIC (Enterobacter cloacae [11]; [19]) [µg/mL] | MIC (Escherichia coli [12]; [20]) [µg/mL] | MIC (Escherichia coli [13]; [21]) [µg/mL] | MIC (Streptococcus pneumoniae [14]) [µg/mL] | MIC (Klebsiella pneumoniae [15]; [22]) [µg/mL] | MIC (Pseudomonas aeruginosa [16]; [23]) [µg/mL] | Structure (SMILES) | other results
> 256 | > 256 | > 256 | > 256 | > 256 | > 256 | > 256 | > 256 | – | – | – | – | – | – | – | – | CN(CC(=O)O)NC(=O)C[C@H](N)Cc1csc(N)n1 | –
> 256 | > 256 | > 256 | > 256 | > 256 | > 256 | > 256 | > 256 | – | – | – | – | – | – | – | – | CN(CC(=O)O)NC(=O)C[C@H](N)c1csc(N)n1 | –
– | – | – | – | – | – | – | – | 8 (≈ 34.4 µM) | 64 (≈ 276 µM) | 4 (≈ 17.2 µM) | 16 (≈ 68.9 µM) | 4 (≈ 17.2 µM) | 64 (≈ 276 µM) | 8 (≈ 34.4 µM) | 64 (≈ 276 µM) | CN(CC(=O)O)NC(=O)C[C@H](N)CCCN | ED50 (Mus musculus): 4.8 mg/kg
– | – | – | – | – | – | – | – | > 256 | > 256 | > 256 | > 256 | > 256 | 256 (≈ 1030 µM) | > 256 | > 256 | CN(CC(=O)O)NC(=O)C[C@H](N)/C=C(\F)CN | –
> 256 | > 256 | > 256 | > 256 | > 256 | > 256 | > 256 | > 256 | – | – | – | – | – | – | – | – | CN(CC(=O)O)NC(=O)C[C@H](N)Cc1csc(CCNC(=O)OC(C)(C)C)n1 | –
– | – | – | – | – | – | – | – | 64 (≈ 262 µM) | 256 (≈ 1050 µM) | 128 (≈ 524 µM) | 64 (≈ 262 µM) | 32 (≈ 131 µM) | 128 (≈ 524 µM) | 32 (≈ 131 µM) | 256 (≈ 1050 µM) | CN(CC(=O)O)NC(=O)C[C@H](N)CC1CC1N (stereo partly specified) | –
> 256 | > 256 | > 256 | > 256 | > 256 | > 256 | > 256 | > 256 | – | – | – | – | – | – | – | – | CN(CC(=O)O)NC(=O)C[C@H](N)Cc1csc(CNC(=O)OC(C)(C)C)n1 | –
– | – | – | – | – | – | – | – | > 256 | > 256 | > 256 | > 256 | > 256 | 256 (≈ 1110 µM) | > 256 | > 256 | CN(CC(=O)O)NC(=O)C[C@H](N)/C=C/CN | –

From ChEMBL document CHEMBL1146783, “Conformationally restricted analogs of deoxynegamycin” (Bioorg Med Chem Lett, 2004)
